Reference: ChEMBL document CHEMBL3232870, “Discovery of 3-(4-methanesulfonylphenoxy)-N-[1-(2-methoxy-ethoxymethyl)-1H-pyrazol-3-yl]-5-(3-methylpyridin-2-yl)-benzamide as a novel glucokinase activator (GKA) for the treatment of type 2 diabetes mellitus” (Bioorg Med Chem, 2014)

Legend:
[1] = Cmax in male Sprague-Dawley rat at 250 mg/kg, po measured on day 1; assay type: ADME, organism-based; design: dose 250 mg/kg, route oral; conditions: in vivo
Procedure, shortened: (§1)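 Sprague–Dawley rats, 5 weeks old at arrival, both sexes. Given the compound by oral gavage once daily for 14 days at 0, 250, 500 or 1000 mg/kg/day, with 0.5% methylcellulose as vehicle. Toxicokinetic parameters were determined on Day 1 and Day 14.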

[2] = AUC (0 to t) in female Sprague-Dawley rat at 1000 mg/kg, po measured on day 14; assay type: ADME, organism-based; design: dose 1000 mg/kg, route oral; conditions: plasma; procedure, shortened: as §1
[3] = AUC in ICR mouse at 3 mg/kg, iv and 10 mg/kg, po; assay type: ADME, organism-based; conditions: plasma
Procedure, shortened: (§2)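 Male ICR mice and 7-week-old SD rats received a 3 mg/kg intravenous bolus or a 10 mg/kg oral gavage dose. Plasma was deproteinized with acetonitrile (2 volumes) and compound measured by HPLC. Parameters came from noncompartmental analysis.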

[4] = Cmax in male Sprague-Dawley rat at 500 mg/kg, po measured on day 14; assay type: ADME, organism-based; design: dose 500 mg/kg, route oral; conditions: in vivo; procedure, shortened: as §1
[5] = Elimination half life in ICR mouse at 3 mg/kg, iv and 10 mg/kg, po; assay type: ADME, organism-based; conditions: in vivo, read-out: beta t1/2 (converted); procedure, shortened: as §2
Cytochrome P450 3A4 = Cytochrome P450 3A4 (Homo sapiens, UniProt P08684); experiment: Induction of CYP3A4 in human liver microsomes up to 25 to 50 uM; assay type: ADME
Sequence of Cytochrome P450 3A4 (P08684 whole entry): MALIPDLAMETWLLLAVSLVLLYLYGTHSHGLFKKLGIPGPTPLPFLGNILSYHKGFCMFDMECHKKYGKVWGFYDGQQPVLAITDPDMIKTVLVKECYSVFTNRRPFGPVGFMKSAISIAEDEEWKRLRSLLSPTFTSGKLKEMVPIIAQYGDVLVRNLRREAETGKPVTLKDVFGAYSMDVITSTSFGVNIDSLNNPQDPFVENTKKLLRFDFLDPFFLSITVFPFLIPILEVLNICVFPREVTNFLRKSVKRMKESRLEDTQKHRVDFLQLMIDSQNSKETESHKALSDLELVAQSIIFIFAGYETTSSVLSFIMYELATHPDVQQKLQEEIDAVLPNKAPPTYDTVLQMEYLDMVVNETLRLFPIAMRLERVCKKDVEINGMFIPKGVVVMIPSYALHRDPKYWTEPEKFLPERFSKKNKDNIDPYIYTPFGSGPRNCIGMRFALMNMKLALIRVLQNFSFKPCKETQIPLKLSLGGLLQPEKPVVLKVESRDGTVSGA

[6] = Tmax in male Sprague-Dawley rat at 250 mg/kg, po measured on day 14; assay type: ADME, organism-based; design: dose 250 mg/kg, route oral; conditions: in vivo
Procedure, shortened: (§3)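 Sprague–Dawley rats of both sexes, 5 weeks old at arrival, received daily oral gavage at 0, 250, 500 or 1000 mg/kg/day for 14 days. Vehicle was 0.5% methylcellulose at 10 mL/kg. Toxicokinetics were taken on Day 1 and Day 14. Necropsy was by Day 15. Testis was fixed in modified Davidson's fixative, paraffin-sectioned and H&E-stained, with histopathology on control and high-dose groups only.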

[7] = AUC (0 to t) in female Sprague-Dawley rat at 250 mg/kg, po measured on day 1; assay type: ADME, organism-based; design: dose 250 mg/kg, route oral; conditions: plasma; procedure, shortened: as §1
Rattus norvegicus = experiment: Toxicity in Sprague-Dawley rat assessed as seminiferous tubule vacuolation at 250 to 1000 mg/kg, po by hematoxylin and eosin staining-based microscopy; assay type: organism-based; design: dose 250-1000 mg/kg, route oral; conditions: in vivo; procedure, shortened: as §3
[8] = Cmax in female Sprague-Dawley rat at 500 mg/kg, po measured on day 14; assay type: ADME, organism-based; design: dose 500 mg/kg, route oral; conditions: in vivo; procedure, shortened: as §1
[9] = Tmax in male Sprague-Dawley rat at 500 mg/kg, po measured on day 14; assay type: ADME, organism-based; design: dose 500 mg/kg, route oral; conditions: in vivo; procedure, shortened: as §3
Canis familiaris = experiment: Toxicity in Beagle dog assessed as testicular effect administered repeated dose level of 100 mg/kg/day, po administered on days 3, 6 and 8 by hematoxylin and eosin staining-based microscopy; assay type: organism-based, Canis lupus familiaris; design: route oral; conditions: in vivo
Procedure, shortened: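 Dogs received escalating oral doses of 100, 300 and 1000 mg/kg/day over 8 days (Days 3, 6 and 8 for each dose). Vehicle was 0.5% methylcellulose at 5 mL/kg. Two animals were necropsied at termination, and testes were fixed in modified Davidson's fixative, paraffin-embedded, H&E-stained and examined microscopically.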

[10] = AUC (0 to t) in female Sprague-Dawley rat at 500 mg/kg, po measured on day 14; assay type: ADME, organism-based; design: dose 500 mg/kg, route oral; conditions: plasma; procedure, shortened: as §1
Mus musculus [11] = experiment: Toxicity in fasting C57BL/J6 mouse assessed as glucose level at 50 mg/kg, po measured after 60 mins; assay type: organism-based; design: dose 50 mg/kg, route oral; conditions: in vivo, 1 h
Procedure, shortened: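 Eight-week-old male C57BL/6 mice were fasted 6 h with free access to water, then dosed orally with compound or 0.5% methylcellulose vehicle, with no glucose challenge. Blood glucose was followed up to 360 min, n = 6 per group.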

[12] = Cmax in female Sprague-Dawley rat at 500 mg/kg, po measured on day 1; assay type: ADME, organism-based; design: dose 500 mg/kg, route oral; conditions: in vivo; procedure, shortened: as §1
Cytochrome P450 1A2 = target: T1, Cytochrome P450 1A2 (Homo sapiens, UniProt P05177); experiment: Inhibition of CYP1A2 in human liver microsomes; assay type: ADME
T1 sequence (P05177 whole entry): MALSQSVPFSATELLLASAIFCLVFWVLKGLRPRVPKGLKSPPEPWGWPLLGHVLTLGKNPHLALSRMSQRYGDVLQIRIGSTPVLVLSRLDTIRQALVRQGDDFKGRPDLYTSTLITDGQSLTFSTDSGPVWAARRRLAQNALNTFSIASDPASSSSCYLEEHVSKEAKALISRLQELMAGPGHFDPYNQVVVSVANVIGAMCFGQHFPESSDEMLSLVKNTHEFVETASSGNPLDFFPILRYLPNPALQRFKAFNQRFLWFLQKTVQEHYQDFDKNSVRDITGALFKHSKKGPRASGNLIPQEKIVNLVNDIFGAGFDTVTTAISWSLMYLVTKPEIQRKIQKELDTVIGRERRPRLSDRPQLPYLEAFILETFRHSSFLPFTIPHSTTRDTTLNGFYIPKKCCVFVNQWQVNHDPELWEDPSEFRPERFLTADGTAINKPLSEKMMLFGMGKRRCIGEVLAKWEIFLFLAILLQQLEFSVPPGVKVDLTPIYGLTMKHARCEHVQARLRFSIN
Procedure, shortened: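 Pooled human liver microsomes at 0.25 mg/mL, each with a CYP-selective substrate and test compound up to 25 µM, preincubated at 37 °C. It is stopped on ice with ice-cold acetonitrile and centrifuged, and the supernatant is analysed by LC–MS/MS.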

Salmonella typhimurium = experiment: Genotoxicity in Salmonella typhimurium TA100 assessed as increase in number of revertants at 1.5 to 5000 ug/plate by Ames test in presence of S9 fraction; assay type: toxicity, organism-based; conditions: salmonella enterica subsp. enterica serovar typhimurium
Procedure, shortened: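 Ames reverse mutation test by direct plate incorporation in S. typhimurium TA98 and TA100, with or without Aroclor 1254-induced rat liver S9 mix. Compound in DMSO at 1.5–5000 µg/plate, plated in top agar, incubated 37 °C for about 50 h, then revertant colonies counted. Plates were checked for precipitation and cytotoxicity. A positive was a reproducible, dose-related increase in revertants of more than 2-fold.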

[13] = AUC (0 to t) in female Sprague-Dawley rat at 1000 mg/kg, po measured on day 1; assay type: ADME, organism-based; design: dose 1000 mg/kg, route oral; conditions: plasma; procedure, shortened: as §1
[14] = Cmax in Sprague-Dawley rat at 3 mg/kg, iv and 10 mg/kg, po; assay type: ADME, organism-based; conditions: in vivo; procedure, shortened: as §2
[15] = Oral bioavailability in ICR mouse at 10 mg/kg; assay type: ADME, organism-based; conditions: in vivo
Procedure, shortened: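 Male ICR mice and 7-week-old SD rats received a 3 mg/kg iv bolus or a 10 mg/kg oral gavage dose. Plasma was precipitated with 2 volumes of acetonitrile and analysed by HPLC. Parameters came from noncompartmental analysis.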

[16] = Increase in 11 mM glucose-stimulated insulin secretion in Sprague-Dawley rat Pancreatic islet measured for 1 hr by ELISA; assay type: functional
Procedure, shortened: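 Islets isolated from male Sprague–Dawley rat pancreas, five per well. Islets were pre-incubated 30 min in HEPES-buffered Krebs–Ringer buffer (pH 7.4) with low glucose, then moved to the same buffer with glucose (11 mM) plus test compound. Static incubation ran at 37 °C in a shaking waterbath under 5% CO₂. Buffer was sampled at 1 h, insulin measured by ELISA, and reported as % increase versus control.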

[17] = Cmax in male Sprague-Dawley rat at 1000 mg/kg, po measured on day 14; assay type: ADME, organism-based; design: dose 1000 mg/kg, route oral; conditions: in vivo; procedure, shortened: as §1
Mus musculus [18] = experiment: Toxicity in C57BL/J6 mouse assessed as hypoglycemia at 150 mg/kg, po; conditions: in vivo

- Cmax [1]: 3060 ng/mL
- AUC(0-t) [2]: 24000 ng·h/mL
- AUC [3]: 11900 ng·h/mL
- Cmax [4]: 2800 ng/mL
- half-life [5]: 1.4 h
- Activity (Cytochrome P450 3A4): Not Active
- Tmax [6]: 3 h
- AUC(0-t) [7]: 13700 ng·h/mL
- Cmax [8]: 3920 ng/mL
- Tmax [9]: 3 h
- AUC(0-t) [10]: 16300 ng·h/mL
- Cmax [12]: 4300 ng/mL
- inhibition (INH) (Cytochrome P450 1A2): Not Active
- AUC(0-t) [13]: 29200 ng·h/mL
- Cmax [14]: 3700 ng/mL
- bioavailability [15]: 24%
- Cmax [17]: 3090 ng/mL
SMILES: COCCOCn1ccc(NC(=O)c2cc(Oc3ccc(S(C)(=O)=O)cc3)cc(-c3ncccc3C)c2)n1
- Activity (Rattus norvegicus): Non-toxic
- Activity (Canis familiaris): Non-toxic
- Activity (Mus musculus [11]): > 60 mg/dL
- Activity (Salmonella typhimurium): Non-toxic
- fold change (FC) [16]: 3
- Activity (Mus musculus [18]): Non-toxic
